Experimental data from different studies.
Target: Cyclin-dependent kinase 8 (CDK8, Homo sapiens, UniProt P49336)

| Structure (SMILES) | observed | action | method | concentration | measurement | result |
| --- | --- | --- | --- | --- | --- | --- |
| CO[C@@H]1[C@H](N(C)C(=O)c2ccccc2)C[C@H]2O[C@]1(C)n1c3ccccc3c3c4c(c5c6ccccc6n2c5c31)C(=O)NC4 | enzyme activity | inhibitor |  | 1 µM | inhibition | 5% |
| C[C@H]1CC[C@H](n2c3cnccc3c3cnc(Nc4ccc5c(n4)CCN(C(=O)CO)C5)nc32)CC1 | binding |  | competition with immobilised ligand | 1 µM | remaining binding | 100% |
| Cc1cc(S(=O)(=O)N[C@H]2CC[C@H](CN3CCN(c4ccc(C5CCC(=O)NC5=O)cc4F)CC3)CC2)ccc1Nc1ncc(C(F)(F)F)c(N2CCC[C@](C)(O)C2)n1 (some centres unmarked) | binding |  | competition with immobilised ligand | 1 µM | remaining binding | 76% |
| C1=C/COCc2cc(ccc2OCCN2CCCC2)Nc2nccc(n2)-c2cccc(c2)COC/1 | cell-free assay |  |  | 0.1 µM | remaining signal | 75% |
| CCCCC(=O)Nc1ccc(-c2ccc3ncn(CCC)c(=O)c3c2)cn1 | binding |  | competition with immobilised ligand | 0.5 µM | remaining binding | 83% |
| C[C@]1(O)CCCN(c2nc(Nc3ccc(S(=O)(=O)N[C@H]4CC[C@H](CN5CCN(c6ccc(C7CCC(=O)NC7=O)cc6F)CC5)CC4)cc3Cl)ncc2C(F)(F)F)C1 (some centres unmarked) | binding |  | competition with immobilised ligand | 1 µM | remaining binding | 80% |
| CC#CC(=O)N1CCC[C@H]1c1nc(-c2ccc(C(=O)Nc3ccccn3)cc2)c2c(N)nccn12 | enzyme activity | inhibitor |  | 1 µM | inhibition | 5% |
| Cc1ccc(NC(=O)c2ccnc(C(F)(F)F)c2)cc1-c1cc(OCCO)nc(N2CCOCC2)c1 | binding |  | competition with immobilised ligand | 1 µM | remaining binding | 100% |
